# From PubChem
# Sampled rows, rich in hits. Any-hit rate of the full collection: about 1.9%.
# PglD inh: C. jejuni PglD acetyltransferase inhibitors, primary screen, biochemical, DTNB colorimetric, single point; 360,000 compounds, 0.098% hits; purified PglD enzyme, DTNB colorimetric CoA detection; inhibition, % at 12.5 µM; UDP-N-acetylbacillosamine N-acetyltransferase PglD (Campylobacter jejuni); in the data active = inhibition above about 16%, passing the limit was not always enough; inconclusive = no clear call, values can overlap the other calls
# Env fusion inh: inhibitors of HIV-1 Env-driven cell-cell fusion, primary screen, HeLa-JRFL effector, CEM21 target cells, luciferase | 360,000 compounds, 1.1% hits | inhibition, % at 12.3 µM;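 active = mean replicate inhibition score of at least 50 and every replicate individually at or above 50; inconclusive = only one of the two criteria met; inactive = mean below 50 and not all replicates reaching 50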;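 note: 0% = plate neutral controls and 100% = maraviroc near 300 nM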
# SR-BI HDL uptake: inhibitors of SR-BI mediated HDL lipid uptake, primary screen, ldlA[mSR-BI] cells, fluorescence, single point. Scavenger receptor class B member 1 (Mus musculus), Q61009. ldlA[mSR-BI] CHO cells, DiI-HDL uptake fluorescence, 3 h. inhibition, % at 12.5 µM. 320,000 compounds, 0.96% hits. AID 488896, 2010;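 active = mean replicate inhibition of at least 70% and a set share of replicates each scoring 70 or more; inconclusive = meets just one of the two criteria; inactive = fails both criteria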;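 note: 0% = median of neutral control wells and 100% = median of positive control wells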
# Target sequence (Q61009 whole entry, looked up): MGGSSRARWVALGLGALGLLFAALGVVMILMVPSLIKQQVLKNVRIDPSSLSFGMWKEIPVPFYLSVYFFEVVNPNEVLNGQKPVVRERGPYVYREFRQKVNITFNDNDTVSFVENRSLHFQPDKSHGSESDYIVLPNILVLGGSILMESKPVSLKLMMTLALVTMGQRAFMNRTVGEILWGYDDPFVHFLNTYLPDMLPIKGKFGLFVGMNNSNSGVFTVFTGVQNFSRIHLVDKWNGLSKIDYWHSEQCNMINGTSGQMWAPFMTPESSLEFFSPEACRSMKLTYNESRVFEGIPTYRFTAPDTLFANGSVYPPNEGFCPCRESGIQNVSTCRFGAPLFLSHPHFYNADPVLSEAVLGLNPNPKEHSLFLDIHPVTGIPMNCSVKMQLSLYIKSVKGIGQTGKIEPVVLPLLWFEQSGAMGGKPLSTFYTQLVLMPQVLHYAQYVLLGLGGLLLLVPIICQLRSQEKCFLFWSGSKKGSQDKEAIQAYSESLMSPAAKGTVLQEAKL
# N-glyco inh: increase of ERlucT glycosylation luciferase signal, primary screen, N-linked glycosylation inhibitor project, D54 ERlucT cells, luminescence, set 2 | 360,000 compounds, 0.23% hits | reporter increase, % at 12.5 µM | D54 ERlucT glycosylation luciferase reporter, 24 h; percent of 100 nM tunicamycin response | AID 588692, 2011;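 active = mean luciferase reporter signal, scaled so untreated is 0 and the glycosylation-blocking control 100, at or above a set limit in every replicate; inconclusive = mean reaches the limit but not every replicate does; inactive = mean below the limit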;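 note: luciferase carries N-glycosylation sites so blocking glycosylation raises the light; 0% = median of neutral control wells and 100% = median of 100 nM tunicamycin wells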
# SR-BI DiI-HDL act: activators of SR-BI mediated DiI-HDL uptake, primary screen, ldlA[mSR-BI] CHO cells, DiI fluorescence | 3 h; 100 = double the neutral-control signal | activation, % at 12.5 µM | 320,000 compounds, 0.096% hits;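 active = mean replicate activation of at least 60% and every replicate at or above 60%; inconclusive = mean or all-replicate condition met, but not both; inactive = mean below 60% and not all replicates reaching 60%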;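 note: 0% = median plate neutral-control signal and 100% = twice that signal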
#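 Test system: SR-BI-overexpressing, LDLR-lacking CHO cells. Measured by: DiI fluorescence, bottom read. Medium: Ham's F12 with 0.5% BSA, HEPES 25 mM, pH 7.4. Timing: 3 h uptake period with compound, 37 °C.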
# Rtt109 Vps75: inhibitors of C. albicans Rtt109/Vps75 HAT, primary screen, biochemical, ThioGlo CoA-SH fluorescence, plate reader; Histone acetyltransferase RTT109 (Candida albicans (strain SC5314 / ATCC MYA-2876)), …; purified Rtt109/Vps75, 4 h; inhibition, % at 34.9 µM; 330,000 compounds, 0.16% hits;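 active = inhibition of at least 50% in every replicate; inconclusive = best replicate reaches 50% inhibition but some replicates fall short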
# * = called active by the depositor; ? = inconclusive; . = not tested or not shown; ! = not confirmed by another sample; [ ] = another dose, or the depositor's remark.
SMILES,PglD inh,Env fusion inh,SR-BI HDL uptake,N-glyco inh,SR-BI DiI-HDL act,Rtt109 Vps75
N#CC1=C(N)N2C(=C(C#N)C1c1ccc(Br)cc1)Nc1ccccc12 (centres undefined),.,55.7*,.,.,.,.
O=C(NN=Cc1ccccc1OC(F)F)c1ccc(NS(=O)(=O)c2cccs2)cc1,7.0,-0.8,82.4*,-1.0,-82.4,10.8
COCCNC(=O)C[C@H]1CC[C@H]2[C@H](COc3ccc(NC(C)=O)cc3C(=O)N2C)O1,0.4,-9.7[16.7 µM],.,.,.,.
C=CCOC(=O)C(C#N)c1nc2ccccc2nc1N1CCN(c2ccccc2OC)CC1 (centres undefined),-13.4,.,81.8*,0.2,-81.8,-3.4
O=C(CCN1CCCCC1)N[C@H]1CC[C@H](CCn2cc(-c3ccccc3)nn2)O[C@H]1CO,-0.5,-22.4[16.7 µM],.,.,.,.
CCOc1ccc(S(=O)(=O)N(C)c2ccc(OCC(=O)Nc3nc(-c4cc(OC)ccc4OC)cs3)cc2)cc1,-6.3,.,82.0*,-2.7,-82.0,0.0
C[C@H](CO)N1C[C@H](C)[C@@H](CN(C)Cc2ccc(C(F)(F)F)cc2)Oc2ccc(NC(=O)c3ccncc3)cc2CC1=O,3.3,9.5[16.7 µM],.,.,.,.
COc1cc(OC)c(OC)cc1/C=N/N(C)c1ccccc1,3.3,.,81.5*,-1.8,-81.5,6.6
CC(=O)Nc1ccc(NC(=O)c2ccc3c(c2)CCN3S(C)(=O)=O)cc1,.,4.5,12.1,-2.3,-12.1,0.0
CO[C@@H]1CN(C)C(=O)c2cc(NS(=O)(=O)c3cccc(F)c3)ccc2OC[C@H](C)NC[C@H]1C,-2.4,33.9[16.7 µM],.,.,.,.
NC(=O)c1c(NC(=O)c2ccc([N+](=O)[O-])o2)sc2c1CCCC2,-1.5,-0.3,-20.6,12.5,20.6,-3.8
Cc1ccn2c(/C=N/OCc3cccc(F)c3)c(-c3ccc(Cl)cc3)nc2c1,.,.,77.6*,0.6,-77.6,8.7
CCOc1ccc(N2C(=O)CC(Sc3ccccc3C(=O)O)C2=O)c([N+](=O)[O-])c1 (centres undefined),.,-6.7,24.8,0.3,-24.8,65.4*
CN1CC(c2ccccc2Cl)C2(COc3ccccc3C2=O)C12C(=O)Nc1ccccc12 (centres undefined),-5.2,78.2*,15.8,-7.3,-15.8,-7.2
Cc1cc(N2CCCC2=O)cc(C)c1S(=O)(=O)NCCOc1ccc(C(C)(C)C)cc1,-5.4,84.8*,-7.5,-6.5,7.5,4.1
CN1CCc2cc3c(c4c2[C@H]1[C@H](O)c1ccccc1-4)OCO3,-4.0,-170.4,6.4,33.5*,-6.4,-27.3
O=C(NCc1ccc2c(c1)OCO2)c1cccc(C(=O)NCc2ccc3c(c2)OCO3)c1,-2.2,.,1.7,-2.5,-1.7,-14.3
COc1ccc2c(c1)C(=O)N1[C@H]3c4cc(C)ccc4OC[C@@H]3[C@H](c3ccccc3)[C@]1(C)C(=O)N2,-2.2,19.9,-5.2,24.5,5.2,6.5
C[C@@H]1CN([C@@H](C)CO)S(=O)(=O)c2ccc(-c3ccccc3F)cc2O[C@H]1CN(C)Cc1cccnc1,0.6,.,.,.,.,.
Cc1ccc(S(=O)(=O)N(C)C[C@@H]2Oc3ccc(NS(=O)(=O)c4cn(C)cn4)cc3CC(=O)N([C@H](C)CO)C[C@@H]2C)cc1,.,-13.5[16.7 µM],.,.,.,.
Cc1cc(Sc2nnc(/N=C/N(C)C)s2)c2ccccc2n1,5.9,55.6*,-19.9,14.6,19.9,2.5
C[C@H](CO)N1C[C@H](C)[C@H](CN(C)S(C)(=O)=O)OCCCC[C@H](C)Oc2ccc(NC(=O)Nc3ccc(F)cc3)cc2C1=O,2.9,8.7[16.7 µM],.,.,.,.
c1ccc(CN(Cc2ccccc2)C(c2ccnc3ccccc23)c2nnnn2-c2ccc3c(c2)OCCO3)cc1 (centres undefined),.,22.4,.,.,.,.
C[C@H]1CN([C@@H](C)CO)C(=O)Cc2cc(NC(=O)Nc3ccc(F)cc3)ccc2O[C@@H]1CN(C)C(=O)Nc1cccc2ccccc12,-2.5,-18.6[16.7 µM],.,.,.,.
COc1ccc(Nc2ncc(C(=O)N3CCN(c4ccc(F)cc4)CC3)c3ccccc23)cc1,-5.7,93.3*,43.9,0.0,-43.9,3.0
SMILES,PglD inh,Env fusion inh,SR-BI HDL uptake,N-glyco inh,SR-BI DiI-HDL act,Rtt109 Vps75
Cc1ccccc1S(=O)(=O)N1CCCCN2[C@@H](CO)[C@H](c3ccc(-c4ccccc4)cc3)[C@@H]2C1,4.0,.,.,.,.,.
COc1ccc(NC(=O)Nc2nnc(-c3cccs3)s2)cc1,.,-50.6,.,-1.0,.,61.5*
Cc1cc(-c2nnc3n2N=C(c2ccc(-c4ccccc4)cc2)CS3)n[nH]1,3.1,.,27.4,37.3*,-27.4,-0.3
FC(F)Oc1ccc(NC(=S)NNc2ccnc3cc(Cl)ccc23)cc1,-0.4,15.5,95.2*,-10.4,-95.2,.
CNC(=O)C[C@@H]1CC[C@H]2[C@@H](COc3ccc(NC(=O)C4CC4)cc3C(=O)N2C)O1,2.8,4.6[16.7 µM],.,.,.,.
C[C@H](CO)N1C[C@H](C)[C@H](CN(C)S(=O)(=O)c2ccc(F)cc2)Oc2ncc(/C=C/c3ccccc3)cc2C1=O,1.3,49.8*![16.7 µM],.,.,.,.
COc1ccc(NC(=O)Cc2csc(NC(=O)Nc3ccccc3OC)n2)c(OC)c1,0.2,-5.8,64.0,1.0,-64.0,25.5
Cc1nn(-c2ccccc2)c(C)c1/C=N/NC(=O)CSc1nnc(SCc2cccc3ccccc23)s1,.,24.8,72.7*,-0.1,-72.7,-9.8
CCCC(C)C(=O)Nc1nc(C)c(-c2csc(Nc3cc(OC)ccc3OC)n2)s1 (centres undefined),-1.3,10.8,93.0*,-2.3,-93.0,-16.8
CCOc1ccccc1CNc1ncnc2ccc(-c3c(C)noc3C)cc12,-2.0,69.9*,16.1,10.2,-16.1,-4.2
C[C@@H]1CN([C@H](C)CO)C(=O)c2cccc(NC(=O)Nc3ccc4c(c3)OCO4)c2O[C@@H]1CN(C)S(=O)(=O)c1ccc(Cl)cc1,-0.2,.,.,.,.,.
CCCCCCSc1ccc([C@H]2N[C@@](CC(C)C)(C(=O)OC)[C@H]3C(=O)N(C)C(=O)[C@@H]23)cc1,-3.9,31.4,41.2,-3.7,-41.2,0.7
O=C1C=C(c2ccccc2)C[C@@H](c2ccc(Cl)cc2)C1,-1.2,16.7,36.1,-3.2,-36.1,2.5
C[C@H]1CN([C@@H](C)CO)C(=O)Cc2cc(NC(=O)Cc3ccccc3)ccc2O[C@H]1CN(C)Cc1ccc(C(=O)O)cc1,2.1,8.6[16.7 µM],.,.,.,.
O=C(O)c1cc([N+](=O)[O-])cc2ccccc12,3.6,12.8,-89.8,0.9,89.8*,8.5
COC(=O)[C@]12C[C@H](CC(=O)N3CCN(C(=O)c4ccco4)CC3)C(=O)N(CCC3=CCCCC3)C1=C[C@H](C(C)(C)C)O[C@@H]2C,.,73.6*,.,.,.,.
